Reference: ChEMBL document CHEMBL1130118, “A novel radioiodination reagent for protein radiopharmaceuticals with L-lysine as a plasma-stable metabolizable linkage to liberate m-iodohippuric acid after lysosomal proteolysis” (J Med Chem, 1997)
Where “and” joins values, the source holds several entries; their conditions need not be identical. Equal values may be shown once.

Legend:
Format in all cases: ADME, organism-based
[1] = system: Mus musculus; experiment: The biodistribution time for [131 I ]L-HML-NGA radioactivity after concomitant administration of [131 I ]L-HML-NGA and [125 I ]MPH-NGA in mice. It is expressed as percent injected dose per gram of blood tissue.; conditions: in vivo
Summary of the method: (§1)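 Six-week-old male ddY mice were given one i.v. co-injection of a 131I/125I-labelled NGA pair, each diluted to 90 µg/mL protein in 0.1 M PBS pH 6.0 and mixed 1:1, giving 9 µg of each radioiodinated NGA per mouse. Groups of five were killed at 5, 15, 30 min, 1 h and 3 h. Organs were weighed and counted in a well counter. Values are % ID per organ, blood as % ID/g, mean (SD).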

[2] = system: Mus musculus; experiment: The biodistribution time for [131 I ]L-HML-NGA radioactivity after concomitant administration of [131 I ]L-HML-NGA and [125 I ]MIH-NGA in mice. It is expressed as percent injected dose per neck.; conditions: in vivo; summary of the method: as §1
[3] = Cumulative radioactivity exerted by [131 I ]L-HML-NGA in the feces at 24 hour postinjection of [131 I ]L-HML-NGA and [125 I ]MPH-NGA.; conditions: in vivo
Summary of the method: (§2)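 Mice received one i.v. co-injection of the dual-isotope NGA mixture, 9 µg of each radioiodinated protein, and were housed in metabolic cages for 24 h. Cumulative urine and feces were collected and counted. Values are % injected dose, mean (SD) of five animals, with a Student's paired t-test between the two co-administered conjugates.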

[4] = Cumulative radioactivity exerted by [131 I ]L-HML-NGA in the urine at 24 hour postinjection of [131 I ]L-HML-NGA and [125 I ]MIH-NGA.; conditions: in vivo; summary of the method: as §2
[5] = system: Mus musculus; experiment: The biodistribution time for [131 I ]L-HML-NGA radioactivity after concomitant administration of [131 I ]L-HML-NGA and [125 I ]MIH-NGA in mice. It is expressed as percent injected dose per gram of blood tissue.; conditions: in vivo; summary of the method: as §1
[6] = system: Mus musculus; experiment: The biodistribution time for [131 I ]L-HML-NGA radioactivity after concomitant administration of [131 I ]L-HML-NGA and [125 I ]MPH-NGA in mice. It is expressed as percent injected dose per stomach.; conditions: in vivo; summary of the method: as §1
[7] = system: Mus musculus; experiment: The biodistribution time for [131 I ]L-HML-NGA radioactivity after concomitant administration of [[131 I ]L-HML-NGA and [125 I ]MPH-NGA in mice. It is expressed as percent injected dose per kidney.; conditions: in vivo; summary of the method: as §1
[8] = system: Mus musculus; experiment: The biodistribution time for [131 I ]L-HML-NGA radioactivity after concomitant administration of [131 I ]L-HML-NGA and [125 I ]MIH-NGA in mice. It is expressed as percent injected dose per stomach.; conditions: in vivo; summary of the method: as §1
[9] = Cumulative radioactivity exerted by [131 I ]L-HML-NGA in the urine at 24 hour postinjection of [131 I ]L-HML-NGA and [125 I ]MPH-NGA.; conditions: in vivo; summary of the method: as §2
[10] = Cumulative radioactivity exerted by [131 I ]L-HML-NGA in the feces at 24 hour postinjection of [131 I ]L-HML-NGA and [125 I ]D-HML-NGA.; conditions: in vivo; summary of the method: as §2
[11] = Cumulative radioactivity exerted by [131 I ]L-HML-NGA in the feces at 24 hour postinjection of [131 I ]L-HML-NGA and [125 I ]MIH-NGA.; conditions: in vivo; summary of the method: as §2
[12] = Cumulative radioactivity exerted by [131 I ]L-HML-NGA in the urine at 24 hour postinjection of [131 I ]L-HML-NGA and [125 I ]HML-IT-NGA.; conditions: in vivo; summary of the method: as §2
[13] = system: Mus musculus; experiment: Biodistribution time for compound radioactivity after concomitant administration of compound and [125 I ]MIH-NGA in mice. It is expressed as % injected dose per liver. Values are mean(SD) of 5 animals for each experiment after 5 minutes; conditions: in vivo; summary of the method: as §1
[14] = system: Mus musculus; experiment: The biodistribution time for [131 I ]L-HML-NGA radioactivity after concomitant administration of [131 I ]L-HML-NGA and [125 I ]D-HML-NGA in mice. It is expressed as percent injected dose per stomach.; conditions: in vivo; summary of the method: as §1
[15] = system: Mus musculus; experiment: The biodistribution time for [131 I ]L-HML-NGA radioactivity after concomitant administration of [[131 I ]L-HML-NGA and [125 I ]L-HML-IT-NGA in mice. It is expressed as percent injected dose per kidney.; conditions: in vivo; summary of the method: as §1
[16] = system: Mus musculus; experiment: Biodistribution time for compound radioactivity after concomitant administration of compound and [125 I ]MIH-NGA in mice was expressed as % injected dose per liver after 15 min; conditions: in vivo, 0.25 h; summary of the method: as §1
[17] = system: Mus musculus; experiment: The biodistribution time for [131 I ]L-HML-NGA radioactivity after concomitant administration of [[131 I ]L-HML-NGA and [125 I ]D-HML-NGA in mice. It is expressed as percent injected dose per kidney.; conditions: in vivo; summary of the method: as §1
[18] = system: Mus musculus; experiment: The biodistribution time for [131 I ]L-HML-NGA radioactivity after concomitant administration of [131 I ]L-HML-NGA and [125 I ]MPH-NGA in mice. It is expressed as percent injected dose per neck.; conditions: in vivo; summary of the method: as §1
[19] = system: Mus musculus; experiment: The biodistribution time for [131 I ]L-HML-NGA radioactivity after concomitant administration of [131 I ]L-HML-NGA and [125 I ]MPH-NGA in mice. It is expressed as percent injected dose per intestine.; conditions: in vivo; summary of the method: as §1
[20] = system: Mus musculus; experiment: The biodistribution time for [131 I ]L-HML-NGA radioactivity after concomitant administration of [131 I ]L-HML-NGA and [125 I ]L-HML-IT-NGA in mice. It is expressed as percent injected dose per neck.; conditions: in vivo; summary of the method: as §1
[21] = system: Mus musculus; experiment: The biodistribution time for [131 I ]L-HML-NGA radioactivity after concomitant administration of [131 I ]L-HML-NGA and [125 I ]L-HML-IT-NGA in mice. It is expressed as percent injected dose per intestine.; conditions: in vivo; summary of the method: as §1
[22] = system: Mus musculus; experiment: The biodistribution time for [131 I ]L-HML-NGA radioactivity after concomitant administration of [131 I ]L-HML-NGA and [125 I ]MPH-NGA in mice. It is expressed as percent injected dose per liver. Ent after 1 hour; conditions: in vivo; summary of the method: as §1
[23] = system: Mus musculus; experiment: The biodistribution time for [131 I ]L-HML-NGA radioactivity after concomitant administration of [131 I ]L-HML-NGA and [125 I ]L-HML-IT-NGA in mice. It is expressed as percent injected dose per gram of blood tissue.; conditions: in vivo; summary of the method: as §1
[24] = system: Mus musculus; experiment: The biodistribution time for [131 I ]L-HML-NGA radioactivity after concomitant administration of [131 I ]L-HML-NGA and [125 I ]L-HML-IT-NGA in mice. It is expressed as percent injected dose per stomach.; conditions: in vivo; summary of the method: as §1
[25] = system: Mus musculus; experiment: The biodistribution time for [131 I ]L-HML-NGA radioactivity after concomitant administration of [131 I ]L-HML-NGA and [125 I ]L-HML-IT-NGA in mice. It is expressed as percent injected dose per gram of blood tissue. Values are mean(SD) of five anim; conditions: in vivo; summary of the method: as §1

- Radioactivity [3]: 3.28%
- Radioactivity [4]: 87.32%
- Radioactivity [9]: 84.45%
- Radioactivity [10]: 4.4%
- Radioactivity [11]: 5.87%
- Radioactivity [12]: 80.07%
- Radioactivity [13]: 94.15%
- Radioactivity [16]: 54.33%
- Radioactivity [18]: 0.05% and 0.23% and 0.09% and 0.03%
- Radioactivity [20]: 0.07% and 0.25% and 0.21% and 0.03%
- Radioactivity [22]: 4.29%
- Radioactivity [23]: 1.13% and 1.72% and 0.8% and 0.48%
- Radioactivity [24]: 0.17% and 0.46% and 0.3% and 0.35%
- Radioactivity [25]: 3.19%
SMILES: N[C@@H](CS)C(=O)SC1CC(=O)N(CCCC[C@H](NC(=O)CNC(=O)c2cccc([131I])c2)C(=O)O)C1=O (stereo not given in full)
- Radioactivity [1]: 1.22% and 3.14% and 1.28% and 0.54% and 0.31%
- Radioactivity [2]: 0.07% and 0.25% and 0.12% and 0.05% and 0.03%
- Radioactivity [5]: 1.22% and 2.93% and 1.48% and 0.58% and 0.43%
- Radioactivity [6]: 0.26% and 0.57% and 0.3% and 0.29% and 0.33%
- Radioactivity [7]: 0.76% and 5.3% and 2.3% and 0.31% and 0.13%
- Radioactivity [8]: 0.39% and 0.47% and 0.46% and 0.45% and 0.51%
- Radioactivity [14]: 0.2% and 0.5% and 0.88% and 0.78% and 0.69%
- Radioactivity [15]: 0.28% and 4.91% and 4.92% and 0.96% and 0.21%
- Radioactivity [17]: 1.07% and 4.49% and 1.55% and 0.61% and 0.27%
- Radioactivity [19]: 0.66% and 4.66% and 4.59% and 5.75% and 5.43%
- Radioactivity [21]: 0.35% and 2.3% and 4.98% and 5.54% and 5.14%
